CSC inhib = cancer stem cell inhibition. AID 2717. 300,000 compounds, 1.1% hits. cancer stem cell-like cells viability, luminescence. inhibition, % at 7.5 µM; in the data active = inhibition above about 75%; inconclusive = no clear call, values can overlap the other calls; tested in HMLE shEcad cells
Mdm2-MdmX inh = human Mdm2/MdmX binding inhibition; SaOS-2 split-luciferase Mdm2/MdmX complementation, luminescence; inhibition, % at 8 µM; O15151+Q00987; 330,000 compounds, 3% hits;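 active = inhibition of at least 50% at 8 µM in the primary screen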
T cruzi repl = T. cruzi replication inhibition | inhibition, % (test concentration not listed) | AID 1885 | 300,000 compounds, 1.4% hits | T. cruzi beta-gal in NIH3T3, luminescence, 90 h;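 active = mean inhibition across valid replicates above about 55%, limit read from the data; inconclusive = mean below that limit but half or more replicates reach it; inactive = mean below it, under half of replicates reach it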;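 also: signal also drops with host cell toxicity which is not excluded here; 0% = plate median of DMSO wells and 100% = zero luminescence signal; higher percent means less beta-gal luminescence so fewer parasites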
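Test system: β-gal T. cruzi (Tulahuen C4) inside NIH/3T3 cells / Quantity: 5,000 cells/well / Measured by: luminescence from GalScreen with 0.05% NP40, read after 60 min / Medium: DMEM plus 2% FBS / Measure: parasite load inhibition, % / Reagent: Tulahuen C4 trypomastigotes, 5000/well / Schedule: co-culture of at least 90 h after 3 h attachment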
Calb FLC = C. albicans growth modulation with fluconazole; C. albicans CaCi-2 (fluconazole-resistant clinical isolate) + fluconazole, Alamar Blue growth, 48 h; growth inhibition, % (concentration not given with the values); 300,000 compounds, 0.57% hits;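 active = growth inhibition above about 58% in most replicates, limit read from the data, passing the limit was not always enough; inconclusive = exactly half the replicates above a set limit; inactive = most replicates below a set limit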;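 also: all wells also contain fluconazole at 8 µg/ml as a sub-toxic cotreatment; 0% = median of DMSO wells and 100% = median of geldanamycin control wells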
Beta cell apopt = beta cell apoptosis inhibition | protection from apoptosis, % (concentration not given with the values) | 300,000 compounds, 0.8% hits | INS-1E cytokine-induced death, ATP luminescence, 48 h; percent of positive-control rescue, neutral wells zero;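 active = Every replicate reaches about 75%, or at least half do and their mean reaches it too, limit read from the data; inconclusive = At least half of replicates reach the limit but their mean does not; inactive = Under half of replicates reach the limit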;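 also: 0% = cytokine-treated negative control wells and 100% = positive control rescue; higher means more ATP so stronger rescue from cytokine killing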
NALP3 yeast inh = NALP3 inhibition in yeast. Yeast reconstituted NLRP3/ASC/caspase-1, beta-gal luminescence, 24 h. inhibition, % at 10 µM. 330,000 compounds, 0.39% hits;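 active = inhibition of 50% or more; inactive = inhibition below 50%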;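 also: plate controls were induced DMSO wells for no effect and uninduced yeast grown without galactose for full effect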
Mdm2-MdmX conf = confirmation of human Mdm2/MdmX interaction inhibitors | shares compounds with Mdm2-MdmX inh | Mdm2-MdmX binding, luminescent assay | inhibition, % at 8 µM | 10,000 compounds, 55% hits | AID 489028; in the data active = inhibition above about 40%
FLuc counter = inhibits full-length luciferase, flagging false Mdm2/MdmX hits; shares compounds with Mdm2-MdmX inh; SaOS-2 full-length luciferase counterscreen, luminescence; inhibition, % at 8 µM; 6,200 compounds, 77% hits; AID 504607;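 active = mean inhibition at 8 µM reaching about 37%, which flags the compound as non-specific, limit read from the data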;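 also: p53-null SaOS-2 cells with luciferase driven by a doxycycline-inducible promoter; compound on cells about two nights before reading with doxycycline added after day one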
* marks the source's active call; other numbers are inactive results; u = inconclusive; x = not tested or not shown. The list is not random: actives were taken first. Their share in the collection is about 5.3%.

SMILES	CSC inhib	Mdm2-MdmX inh	T cruzi repl	Calb FLC	Beta cell apopt	NALP3 yeast inh	Mdm2-MdmX conf	others
COc1ccc(NC(=O)c2ccc(-c3ccc(-c4noc(C)n4)cc3C)cc2)cc1N1CCN(C)CC1	56	99*	x	x	14	28	23
CCOC(=O)/C=c1\s/c(=C\c2sccc2C)c(=O)n1CC(=O)NCc1ccc(C)cc1	14	66*	8	-15	12	17	14
NC(=O)CC(NC(=O)Cc1ccc(Br)cc1)c1ccc(N2CCC(Br)CC2)c([N+](=O)[O-])c1 (stereo not given)	14	49	7	-5	-1	7	x
CC1CCC(C(=O)NC(C(=O)N2CCc3ccccc3C2)C(C)C)CC1 (stereo not given)	-2	12	-6	-6	4	15	x
COc1ccccc1-[n+]1c(C)cc(/C=C2\Sc3ccccc3N2C)cc1C	68	82*	56*	-9	110*	37	89*	FLuc counter=59*
C=CCn1c(Sc2ncc([N+](=O)[O-])s2)n[nH]c1=O	106*	66*	15	10	60	28	88*	FLuc counter=56*
C/C(=N\NC(=O)c1c(Br)c(C)nn1C)c1ccc(NC(=O)C(C)Oc2ccc(Cl)cc2C)cc1 (stereo not given)	55	62*	16	1	x	10	9
Cc1ccc(S(=O)(=O)N2CCN(C(=O)CSc3n[nH]c(N)n3)CC2)c(C)c1	0	6	x	x	4	7	x
COc1ccc2oc(=O)cc(-c3cc4cccc(OC)c4o3)c2c1	-17	37	11	-7	3	19	x
Oc1ccc(CNc2ccccc2F)c2cccnc12	x	89*	20	-8	53	-41	85*	FLuc counter=31
Oc1ccc(COCc2ccccc2)c2cccnc12	73	80*	47	1	99*	14	54*	FLuc counter=29
COc1ccc2nc(NC(=O)CSc3nc(SC)ns3)sc2c1	5	19	3	u	-6	-21	x
O=C1N(c2ccccc2)C[C@@H]2C[C@@H](c3cc4ccccc4o3)N3CCC[C@@]123	x	98*	56*	-6	x	2	98*	FLuc counter=35
Cc1cc(C)c(Cn2c(=O)n(CCCC(=O)NCc3ccco3)c(=O)c3sccc32)c(C)c1	20	51*	-22	-3	3	11	40*	FLuc counter=80*
Cc1cccc(CS(=O)(=O)c2nnc([C@H](Cc3ccccc3)NC(=O)OC(C)(C)C)o2)c1	95*	97*	43	-16	53	18	56*	FLuc counter=54*
CCC(C)c1ccc2oc(-c3ccc(NC(=O)Cn4cnc5c(=O)n(C)c(=O)n(C)c54)cc3)nc2c1 (stereo not given)	18	50*	32	5	13	23	61*	FLuc counter=147*
CCCCC(C(=O)NC(C)c1ccccc1)C(=O)NC(C)c1ccccc1 (stereo not given)	-5	15	5	7	-12	19	x
Cc1c(Cc2ccccc2)c(=O)oc2c(C)c(OCC(=O)N3CCC(C(=O)O)CC3)ccc12	1	9	-12	-1	0	21	x
Cc1ccc(S(=O)(=O)CCC(=O)Nc2nc(C(C)(C)C)cs2)cc1	-5	45	-38	-1	0	13	x
COc1ccc(-c2sc3cc4c(cc3c2C#CC2(N)CCCCC2)OCO4)cc1	130*	79*	x	x	3	9	30
Cc1ccc(NC(=S)N/N=C/c2ccc(Cl)c([N+](=O)[O-])c2)cc1	-6	41	3	13	1	3	x
Cc1[nH]c(=O)[nH]c(=O)c1/C=N\NC(=O)CCc1ccc(OC(C)C)cc1	-7	23	13	0	-1	11	x
COc1cc(OC)cc(-c2sc3ccc(OC)cc3c2C#CC2(N)CCCCC2)c1	104*	96*	x	x	7	33	25
CSc1nc(N)nc(SCC(=O)Nc2ccc(Cl)cc2)c1C#N	39	-46	14	3	0	1	x
CCCN1C(=O)c2ccccc2NC1c1ccc(OC)cc1O (stereo not given)	41	64*	-13	2	3	11	54*	FLuc counter=72*
SMILES	CSC inhib	Mdm2-MdmX inh	T cruzi repl	Calb FLC	Beta cell apopt	NALP3 yeast inh	Mdm2-MdmX conf	others
CCN(CC(=O)Nc1ccc(OC)cc1)C(=O)c1cc(-c2cccs2)nn1-c1ccccc1	22	60*	3	8	4	10	55*	FLuc counter=90*
Cc1cc(C2(c3ccc(O)c(C)c3)C(=O)Nc3ccccc32)ccc1O	u	57*	28	-4	5	-7	39
Cc1ccc(-n2c(N)c(C(=O)Nc3c(C)n(C)n(-c4ccccc4)c3=O)c3nc4ccccc4nc32)cc1	-19	35	13	-2	8	8	x
Cc1cccc(C)c1NC(=O)CN(C)C(C)C(=O)NCC(=O)Nc1ccc(F)c(F)c1F (stereo not given)	-5	8	x	x	0	19	x
O=C(CC1NCCc2ccccc21)Nc1ccccc1 (stereo not given)	-12	-24	-3	-19	-1	4	x
Cc1ccc(C(=O)CNc2ccc(C)c(Cl)c2)cc1	9	-35	-24	1	2	24	x
Cc1c(C)c2ccc(OCC(=O)N3CCN(c4ccc(F)cc4)CC3)c(C)c2oc1=O	2	11	4	-2	2	24	x
CN(C)CCCN(C(=O)CCc1ccccc1)c1nc2ccc(F)cc2s1	x	18	37	-3	1	32	x
Oc1ccc(N=Nc2ccccc2C(F)(F)F)c2cccnc12	100*	83*	55*	98*	90*	23	86*	FLuc counter=23
O=C1N=C(N2CCCC2)CN1c1ccccc1	-11	-13	-10	-1	-1	10	x
Cc1nnc2ccc(-c3ccc(NC(=O)Cc4cccs4)cc3)nn12	-11	39	-4	-4	0	1	x
CC(C)C[C@H](NC(=O)c1nc[nH]c1C(=O)NC(c1ccccc1)c1ccccc1)C(=O)OCc1ccccc1	18	51*	0	-3	-9	15	11
O=C(Nc1ccc(N2CCOCC2)c(S(=O)(=O)Nc2ccccc2Cl)c1)c1ccccc1	x	54*	x	x	17	18	14
CCOc1ccc(-c2cc3cc(OC)c(OC)cc3c(C)n2)cc1	-13	2	-1	4	-5	34	x
CC(=O)c1ccc(Sc2nnnn2-c2ccccc2)c([N+](=O)[O-])c1	39	85*	-8	42	-8	-6	58*	FLuc counter=30
CCCN(CC(=O)Nc1ccccc1C)C(=O)c1ccc(N2CCOCC2)c([N+](=O)[O-])c1	-21	21	2	3	1	4	x
CCN1CCN(C(c2cccs2)C(C)NC(=O)C(=O)N2CCCCC2)CC1 (stereo not given)	-14	19	-7	8	-6	7	x

Screens as filed in PubChem.
